Reference: ChEMBL document CHEMBL3616466, “Pyrazolo[3,4-h]quinolines promising photosensitizing agents in the treatment of cancer” (Eur J Med Chem, 2015)

Key:
Format in all cases: functional
Jurkat [1] = experiment: Photocytotoxicity against human Jurkat cells assessed as growth inhibition at 2.5 J/cm'2 irradiation for 30 mins followed by drug treated for 72 hrs by MTT assay; details: light or radiation study
In short: (§1)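 Cells seeded at 5 × 10³ per well and pre-incubated 24 h. Drug dilutions in HBSS (pH 7.2, from DMSO stock) added for 30 min at 37 °C, then UV-A irradiation at the stated dose. Drug solution then replaced with culture medium and plates incubated 72 h. Viability by MTT; GI50 from concentration series.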

Jurkat [2] = experiment: Photocytotoxicity against human Jurkat cells assessed as growth inhibition at 1.25 J/cm'2 irradiation for 30 mins followed by drug treated for 72 hrs by MTT assay; details: light or radiation study; in short: as §1
HL-60 [3] = experiment: Photocytotoxicity against human HL60 cells assessed as growth inhibition at 2.5 J/cm'2 irradiation for 30 mins followed by drug treated for 72 hrs by MTT assay; details: HL-60, light or radiation study; in short: as §1
HL-60 [4] = experiment: Photocytotoxicity against human HL60 cells assessed as growth inhibition at 1.25 J/cm'2 irradiation for 30 mins followed by drug treated for 72 hrs by MTT assay; details: HL-60, light or radiation study; in short: as §1
MCF7 [5] = experiment: Photocytotoxicity against human MCF7 cells assessed as growth inhibition at 3.75 J/cm'2 irradiation for 30 mins followed by drug treated for 72 hrs by MTT assay; details: MCF7, light or radiation study; in short: as §1
MCF7 [6] = experiment: Photocytotoxicity against human MCF7 cells assessed as growth inhibition at 2.5 J/cm'2 irradiation for 30 mins followed by drug treated for 72 hrs by MTT assay; details: MCF7, light or radiation study; in short: as §1
A549 [7] = experiment: Photocytotoxicity against human A549 cells assessed as growth inhibition at 3.75 J/cm'2 irradiation for 30 mins followed by drug treated for 72 hrs by MTT assay; details: A549, light or radiation study; in short: as §1
A549 [8] = experiment: Photocytotoxicity against human A549 cells assessed as growth inhibition at 2.5 J/cm'2 irradiation for 30 mins followed by drug treated for 72 hrs by MTT assay; details: A549, light or radiation study; in short: as §1
LoVo [9] = experiment: Photocytotoxicity against human LoVo cells assessed as growth inhibition at 3.75 J/cm'2 irradiation for 30 mins followed by drug treated for 72 hrs by MTT assay; details: light or radiation study; in short: as §1
LoVo [10] = experiment: Photocytotoxicity against human LoVo cells assessed as growth inhibition at 2.5 J/cm'2 irradiation for 30 mins followed by drug treated for 72 hrs by MTT assay; details: light or radiation study; in short: as §1
Jurkat [11] = experiment: Cytotoxicity against human Jurkat cells assessed as growth inhibition after 72 hrs by MTT assay
HL-60 [12] = experiment: Cytotoxicity against human HL60 cells assessed as growth inhibition after 72 hrs by MTT assay; details: HL-60, 72 h
A549 [13] = experiment: Cytotoxicity against human A549 cells assessed as growth inhibition after 72 hrs by MTT assay; details: A549, 72 h
In short: (§2)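 Cells (5 × 10³ per well) pre-incubated 24 h at 37 °C, 5% CO₂, then exposed in the dark to serial concentrations diluted from DMSO stock into complete medium for 72 h at 37 °C. Viability read by MTT; GI50 derived. LoVo in Ham's F-12, MCF-7 and A-549 in DMEM, all with 10% FBS and penicillin/streptomycin.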

MCF7 [14] = experiment: Cytotoxicity against human MCF7 cells assessed as growth inhibition after 72 hrs by MTT assay; details: MCF7, 72 h; in short: as §2
LoVo [15] = experiment: Cytotoxicity against human LoVo cells assessed as growth inhibition after 72 hrs by MTT assay; in short: as §2

| SMILES | GI50 (Jurkat [1]) | GI50 (Jurkat [2]) | GI50 (HL-60 [3]) | GI50 (HL-60 [4]) | GI50 (MCF7 [5]) | GI50 (MCF7 [6]) | GI50 (A549 [7]) | GI50 (A549 [8]) | GI50 (LoVo [9]) | GI50 (LoVo [10]) | GI50 (Jurkat [11]) | GI50 (HL-60 [12]) | GI50 (A549 [13]) | GI50 (MCF7 [14]) | GI50 (LoVo [15]) |
| --- | --- | --- | --- | --- | --- | --- | --- | --- | --- | --- | --- | --- | --- | --- | --- |
| Cn1c2c(cc(S(=O)(=O)c3ccccc3)c1=O)CCc1c-2cnn1-c1cccc(Cl)c1 | 2.81 µM | > 20 µM | 2.44 µM | > 20 µM | 9.01 µM | 12.7 µM | 8.4 µM | > 20 µM | 7.54 µM | 13.1 µM | 11.3 µM | > 20 µM | > 20 µM | > 20 µM | > 20 µM |
| O=c1c(S(=O)(=O)c2ccccc2)cc2c(n1Cc1ccccc1)-c1cnn(-c3ccc(Cl)cc3)c1CC2 | 4.97 µM | > 20 µM | 7.17 µM | > 20 µM | 9.89 µM | > 20 µM | 6.64 µM | > 20 µM | 3.72 µM | 11.1 µM | 13.6 µM | 11.6 µM | > 20 µM | > 20 µM | > 20 µM |
| O=c1[nH]c2c(cc1S(=O)(=O)c1ccccc1)CCc1c-2cnn1-c1cccc(Cl)c1 | > 20 µM | > 20 µM | > 20 µM | > 20 µM | > 20 µM | > 20 µM | 9.53 µM | 14.1 µM | > 20 µM | > 20 µM | 4.55 µM | > 20 µM | 6.41 µM | > 20 µM | > 20 µM |
| COc1ccc(-n2ncc3c4[nH]c(=O)c(S(=O)(=O)c5ccccc5)cc4ccc32)cc1 | > 20 µM | > 20 µM | > 20 µM | > 20 µM | > 20 µM | > 20 µM | 4.26 µM | 5.39 µM | > 20 µM | > 20 µM | > 20 µM | > 20 µM | 6.56 µM | 8.36 µM | > 20 µM |
| COc1ccc(-n2ncc3c2CCc2cc(S(=O)(=O)c4ccccc4)c(OCc4ccccc4)nc2-3)cc1 | > 20 µM | > 20 µM | 9.09 µM | > 20 µM | > 20 µM | > 20 µM | 5.74 µM | > 20 µM | 2.76 µM | > 20 µM |  |  |  |  |  |
| O=c1[nH]c2c(cc1S(=O)(=O)c1ccccc1)CCc1c-2cnn1-c1ccccc1 | > 20 µM | > 20 µM | > 20 µM | > 20 µM | > 20 µM | > 20 µM | 14.1 µM | > 20 µM | > 20 µM | > 20 µM | 20 µM | > 20 µM | 10.8 µM | 11.5 µM | > 20 µM |
| CCOC(=O)c1cc2c([nH]c1=O)-c1cnn(-c3ccc(Cl)cc3)c1CC2 | > 20 µM | > 20 µM | > 20 µM | > 20 µM | 9.85 µM | 7.32 µM | > 20 µM | > 20 µM | > 20 µM | > 20 µM | > 20 µM | > 20 µM | 5 µM | 6.38 µM | > 20 µM |
| O=c1[nH]c2c(ccc3c2cnn3-c2ccc(Cl)cc2)cc1S(=O)(=O)c1ccccc1 |  |  |  |  |  |  |  |  |  |  | > 20 µM | > 20 µM | 1.46 µM | 9.26 µM | > 20 µM |
